≈ marks a conversion by molar mass, not a printed value.
Tests used:
Type in all cases: functional
[1] = test system: Acinetobacter sp.; assay: Antibacterial activity against Acinetobacter spp. by broth microdilution method
In short: (§1)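 MICs were determined by CLSI broth microdilution against clinical isolate panels that included aminoglycoside-resistant isolates. […] MIC90 was derived per group and not calculated when n was <10. Imipenem, ceftobiprole, ciprofloxacin and tigecycline MICs were also determined for the resistant isolates.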

[2] = test system: Enterobacter sp.; assay: Antibacterial activity against Enterobacter spp. by broth microdilution method; in short: as §1
[3] = Antibacterial activity against indole positive Proteae by broth microdilution method; in short: as §1
[4] = test system: Pseudomonas aeruginosa; assay: Antibacterial activity against Pseudomonas aeruginosa by broth microdilution method; in short: as §1
[5] = test system: Serratia sp.; assay: Antibacterial activity against Serratia spp. by broth microdilution method; in short: as §1
[6] = test system: Staphylococcus sp.; assay: Antibacterial activity against Staphylococcus spp. by broth microdilution method; in short: as §1
[7] = test system: Proteus mirabilis; assay: Antibacterial activity against Proteus mirabilis by broth microdilution method; in short: as §1
[8] = test system: Citrobacter; assay: Antibacterial activity against Citrobacter spp. by broth microdilution method; in short: as §1
[9] = test system: Escherichia coli; assay: Antibacterial activity against Escherichia coli by broth microdilution method; in short: as §1
[10] = test system: Klebsiella sp.; assay: Antibacterial activity against Klebsiella spp. by broth microdilution method; in short: as §1
[11] = test system: Escherichia coli; assay: Antibacterial activity against aminoglycoside-resistant Escherichia coli expressing AAC(3)-4 by broth microdilution method
In short: (§2)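 Clinical aminoglycoside-resistant isolates were each carrying a single aminoglycoside-modifying enzyme. […] MICs were determined by CLSI broth microdilution.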

[12] = test system: Acinetobacter baumannii; assay: Antibacterial activity against Acinetobacter baumannii ATCC 19606 by broth microdilution method; details: ATCC 19606 = CIP 70.34 = JCM 6841
In short: (§3)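 MICs were measured by broth microdilution following CLSI guidance. The strains formed a 25-strain screening panel with diverse aminoglycoside resistance mechanisms. The panel included Gram-negative and S. aureus strains carrying key aminoglycoside-modifying enzymes, strains with altered permeability or efflux, and an armA ribosomal methyltransferase strain.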

[13] = test system: Acinetobacter baumannii; assay: Antibacterial activity against aminoglycoside-resistant Acinetobacter baumannii expressing ANT(2'')-1 by broth microdilution method; in short: as §2
[14] = test system: Citrobacter freundii; assay: Antibacterial activity against aminoglycoside-resistant Citrobacter freundii expressing AAC(3)-2 by broth microdilution method; in short: as §2
[15] = test system: Enterobacter cloacae; assay: Antibacterial activity against aminoglycoside-resistant Enterobacter cloacae expressing AAC(6')-1 by broth microdilution method; in short: as §2
[16] = test system: Pseudomonas aeruginosa; assay: Antibacterial activity against Pseudomonas aeruginosa expressing AAC(3)-1 by broth microdilution method
[17] = test system: Pseudomonas aeruginosa; assay: Antibacterial activity against Pseudomonas aeruginosa expressing AAC(6')-2 by broth microdilution method
[18] = test system: Citrobacter freundii; assay: Antibacterial activity against aminoglycoside-resistant Citrobacter freundii expressing AAC(6')-1 by broth microdilution method; in short: as §2
[19] = test system: Klebsiella pneumoniae; assay: Antibacterial activity against aminoglycoside-resistant Klebsiella pneumoniae expressing AAC(3)-1 by broth microdilution method; in short: as §2
[20] = test system: Pseudomonas aeruginosa; assay: Antibacterial activity against wild type Pseudomonas aeruginosa expressing efflux pump by broth microdilution method
In short: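 MIC was determined by CLSI broth microdilution, read in μg/ml. The strain came from a 25-strain screening panel with diverse aminoglycoside resistance mechanisms. The panel included strains with changes in permeability or efflux, key aminoglycoside-modifying enzymes and an armA methyltransferase strain.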

[21] = test system: Escherichia coli; assay: Antibacterial activity against Escherichia coli ATCC 25922 by broth microdilution method; in short: as §3
[22] = test system: Serratia marcescens; assay: Antibacterial activity against aminoglycoside-resistant Serratia marcescens expressing ANT(2''), AAC(6') by broth microdilution method; in short: as §3
[23] = test system: Serratia marcescens; assay: Antibacterial activity against aminoglycoside-resistant Serratia marcescens expressing AAC(6')-1 by broth microdilution method; in short: as §2
[24] = test system: Pseudomonas aeruginosa; assay: Antibacterial activity against aminoglycoside-resistant Pseudomonas aeruginosa expressing AAC(6')-2 by broth microdilution method; in short: as §2
[25] = test system: Staphylococcus aureus; assay: Antibacterial activity against aminoglycoside-resistant Staphylococcus aureus expressing ANT(4',4'')-2 by broth microdilution method; in short: as §2
[26] = test system: Acinetobacter; assay: Antibacterial activity against aminoglycoside-resistant Acinetobacter spp. expressing APH(3')-6 by broth microdilution method; in short: as §2
[27] = test system: Staphylococcus aureus; assay: Antibacterial activity against aminoglycoside-resistant Staphylococcus aureus expressing APH(2'') + AAC(6') by broth microdilution method; in short: as §3
[28] = test system: Escherichia coli; assay: Antibacterial activity against aminoglycoside-resistant Escherichia coli expressing armA methylase by broth microdilution method; in short: as §3
[29] = test system: Klebsiella pneumoniae; assay: Antibacterial activity against aminoglycoside-resistant Klebsiella pneumoniae expressing AAC(3)-4 by broth microdilution method; in short: as §2
[30] = test system: Acinetobacter baumannii; assay: Antibacterial activity against aminoglycoside-resistant Acinetobacter baumannii expressing […] by broth microdilution method; in short: as §2
[31] = test system: Klebsiella oxytoca; assay: Antibacterial activity against aminoglycoside-resistant Klebsiella oxytoca expressing AAC(6')-1 by broth microdilution method; in short: as §2
[32] = test system: Acinetobacter calcoaceticus; assay: Antibacterial activity against aminoglycoside-resistant Acinetobacter calcoaceticus expressing AAC(6')-1 by broth microdilution method; in short: as §2
[33] = test system: Klebsiella pneumoniae; assay: Antibacterial activity against aminoglycoside-resistant Klebsiella pneumoniae expressing AAC(3)-2 by broth microdilution method; in short: as §2
[34] = test system: Staphylococcus aureus; assay: Antibacterial activity against aminoglycoside-resistant Staphylococcus aureus expressing APH(2'') + AAC(6')-1 by broth microdilution method; in short: as §2
[35] = test system: Klebsiella aerogenes; assay: Antibacterial activity against aminoglycoside-resistant Enterobacter aerogenes expressing AAC(6')-1 by broth microdilution method; in short: as §2
[36] = test system: Pseudomonas aeruginosa; assay: Antibacterial activity against aminoglycoside-resistant Pseudomonas aeruginosa expressing ANT(2'')-1 by broth microdilution method; in short: as §2
[37] = test system: Pseudomonas aeruginosa; assay: Antibacterial activity against Pseudomonas aeruginosa ATCC 27853 by broth microdilution method
[38] = test system: Escherichia coli; assay: Antibacterial activity against aminoglycoside-resistant Escherichia coli expressing AAC(6')-1 by broth microdilution method; in short: as §2
[39] = test system: Enterobacter cloacae; assay: Antibacterial activity against aminoglycoside-resistant Enterobacter cloacae expressing AAC(3)-2 by broth microdilution method; in short: as §2
[40] = test system: Serratia liquefaciens; assay: Antibacterial activity against aminoglycoside-resistant Serratia liquefaciens expressing AAC(3)-2 by broth microdilution method; in short: as §2
[41] = test system: Escherichia coli; assay: Antibacterial activity against aminoglycoside-resistant Escherichia coli expressing ANT(3)-2 by broth microdilution method; in short: as §2
[42] = test system: Acinetobacter baumannii; assay: Antibacterial activity against aminoglycoside-resistant Acinetobacter baumannii expressing APH(3')-6 by broth microdilution method; in short: as §2
[43] = test system: Escherichia coli; assay: Antibacterial activity against aminoglycoside-resistant Escherichia coli expressing AAC(3)-2 by broth microdilution method; in short: as §2
[44] = test system: Pseudomonas aeruginosa; assay: Antibacterial activity against efflux pump deficient Pseudomonas aeruginosa by broth microdilution method
[45] = test system: Escherichia coli; assay: Antibacterial activity against aminoglycoside-resistant Escherichia coli expressing ANT(2'')-1 by broth microdilution method; in short: as §2
[46] = test system: Klebsiella oxytoca; assay: Antibacterial activity against aminoglycoside-resistant Klebsiella oxytoca expressing AAC(3)-2 by broth microdilution method; in short: as §2
[47] = test system: Pseudomonas aeruginosa; assay: Antibacterial activity against Pseudomonas aeruginosa expressing ANT(4')-2 by broth microdilution method; in short: as §3
[48] = test system: Klebsiella aerogenes; assay: Antibacterial activity against aminoglycoside-resistant Enterobacter aerogenes expressing AAC(3)-2 by broth microdilution method; in short: as §2
[49] = test system: Escherichia coli; assay: Antibacterial activity against aminoglycoside-resistant Escherichia coli expressing ANT(6')-1 by broth microdilution method; in short: as §2
[50] = test system: Staphylococcus epidermidis; assay: Antibacterial activity against aminoglycoside-resistant Staphylococcus epidermidis expressing APH(3')-3 by broth microdilution method
[51] = test system: Klebsiella pneumoniae; assay: Antibacterial activity against Klebsiella pneumoniae ATCC 10031 by broth microdilution method; in short: as §3
[52] = test system: Acinetobacter baumannii; assay: Antibacterial activity against aminoglycoside-susceptible Acinetobacter baumannii by broth microdilution method
[53] = test system: Pseudomonas aeruginosa; assay: Antibacterial activity against Pseudomonas aeruginosa expressing mexXY operon by broth microdilution method; in short: as §3
[54] = test system: Klebsiella pneumoniae; assay: Antibacterial activity against aminoglycoside-resistant Klebsiella pneumoniae expressing AAC(6')-1 by broth microdilution method; in short: as §2
[55] = test system: Staphylococcus epidermidis; assay: Antibacterial activity against aminoglycoside-resistant Staphylococcus epidermidis expressing ANT(4',4'')-2 by broth microdilution method; in short: as §2
[56] = test system: Staphylococcus epidermidis; assay: Antibacterial activity against aminoglycoside-resistant Staphylococcus epidermidis expressing APH(2'') + AAC(6')-1 by broth microdilution method; in short: as §2

CN(C)c1cc(NC(=O)CNC(C)(C)C)c(O)c2c1C[C@H]1C[C@H]3[C@H](N(C)C)C(O)=C(C(N)=O)C(=O)[C@@]3(O)C(O)=C1C2=O [TIGECYCLINE]
MIC50 [1]: 2 µg/mL (≈ 3.41 µM)
MIC90 [1]: 16 µg/mL (≈ 27.3 µM)
MIC50 [2]: 0.5 µg/mL (≈ 0.854 µM)
MIC90 [2]: 4 µg/mL (≈ 6.83 µM)
MIC50 [3]: 2 µg/mL (≈ 3.41 µM)
MIC50 [4]: 16 µg/mL (≈ 27.3 µM)
MIC90 [4]: > 16 µg/mL
MIC50 ([5]; Serratia sp. (in: enterobacteria)): 2 µg/mL (≈ 3.41 µM)
MIC50 [6]: 0.25 µg/mL (≈ 0.427 µM)
MIC90 [6]: 0.5 µg/mL (≈ 0.854 µM)
MIC50 [7]: 4 µg/mL (≈ 6.83 µM)
MIC90 [7]: 8 µg/mL (≈ 13.7 µM)
MIC50 [8]: 0.5 µg/mL (≈ 0.854 µM)
MIC50 [9]: 0.25 µg/mL (≈ 0.427 µM)
MIC90 [9]: 0.5 µg/mL (≈ 0.854 µM)
MIC50 [10]: 1 µg/mL (≈ 1.71 µM)
MIC90 [10]: 2 µg/mL (≈ 3.41 µM)

GENTAMICIN
MIC [11]: 16 µg/mL
MIC [12]: 16 µg/mL
MIC [13]: > 64 µg/mL
MIC [14]: 62 µg/mL
MIC50 [1]: > 64 µg/mL
MIC90 [1]: > 64 µg/mL
MIC [15]: 1 µg/mL
MIC [16]: 64 µg/mL
MIC [17]: 32 µg/mL
MIC [18]: 1 µg/mL
MIC [19]: 32 µg/mL
MIC50 [2]: 32 µg/mL
MIC90 [2]: > 64 µg/mL
MIC50 [3]: > 64 µg/mL
MIC50 [4]: > 64 µg/mL
MIC90 [4]: > 64 µg/mL
MIC50 [5]: 64 µg/mL
MIC [20]: 1 µg/mL
MIC [21]: 1 µg/mL
MIC [22]: 4 µg/mL
MIC [23]: 1 µg/mL
MIC [24]: 64 µg/mL
MIC [25]: 1 µg/mL
MIC [26]: 1 µg/mL
MIC [27]: > 64 µg/mL
MIC [28]: > 64 µg/mL
MIC [29]: 16 µg/mL
MIC [30]: 16 µg/mL
MIC [31]: 1 µg/mL
MIC [32]: 8 µg/mL
MIC [33]: 62 µg/mL
MIC [34]: 50 µg/mL
MIC [35]: 1 µg/mL
MIC50 [6]: 32 µg/mL
MIC90 [6]: > 64 µg/mL
MIC [36]: 56 µg/mL
MIC [37]: 1 µg/mL
MIC [38]: 1 µg/mL
MIC50 [7]: 32 µg/mL
MIC90 [7]: > 64 µg/mL
MIC [39]: 62 µg/mL
MIC [40]: 62 µg/mL
MIC [41]: > 64 µg/mL
MIC [42]: 4 µg/mL
MIC [43]: 62 µg/mL
MIC [44]: 0.125 µg/mL
MIC50 [8]: > 64 µg/mL
MIC [45]: > 64 µg/mL
MIC [46]: 62 µg/mL
MIC [47]: 4 µg/mL
MIC50 [9]: 64 µg/mL
MIC90 [9]: > 64 µg/mL
MIC [48]: 62 µg/mL
MIC [49]: 4 µg/mL
MIC [50]: 1 µg/mL
MIC [51]: 0.125 µg/mL
MIC [52]: 1 µg/mL
MIC [53]: 2 µg/mL
MIC [54]: 1 µg/mL
MIC [55]: 1 µg/mL
MIC50 [10]: 32 µg/mL
MIC90 [10]: > 64 µg/mL
MIC [56]: 50 µg/mL

From ChEMBL document CHEMBL1687796, “Synthesis and spectrum of the neoglycoside ACHN-490” (2010)
